# Measured values collected from several papers.
# CDK2: Cyclin-dependent kinase 2 (CDK2, Homo sapiens, UniProt P24941)
# CDK2 with cyclin A2: Cyclin-dependent kinase 2, with cyclin A2 (CDK2, Homo sapiens, UniProt P24941)
# PIM1: Serine/threonine-protein kinase pim-1 (PIM1, Homo sapiens, UniProt P11309)
# LGALS4 C-terminal domain: Galectin-4, C-terminal domain (LGALS4, Homo sapiens, UniProt P56470)
# CTSB: Cathepsin B (CTSB, Homo sapiens, UniProt P07858)
SMILES,target,test,quantity,result
COc1cc(N2CCC(N3CCN(C)CC3)CC2)ccc1Nc1ncc(Cl)c(Nc2ccccc2P(C)(C)=O)n1,"Multidrug and toxin extrusion protein 1 (SLC47A1, Homo sapiens, UniProt Q96FL8)","transporter uptake, inhibitor",Ki,0.78 µM
COc1ccc2[nH]c(C(=O)Nc3nc(CC(=O)O)cs3)cc2c1,CDK2,"enzyme activity, inhibitor, ELISA",IC50,3.19 µM
CC(=O)c1nn(-c2ccc(C)cc2)/c(=N/N=C(\C)c2ccc(NC(=O)c3ccccc3)cc2)s1,"Cyclin-dependent kinase 8, with cyclin C (CDK8, Homo sapiens, UniProt P49336)","enzyme activity, inhibitor",IC50,0.267 µM
CC(=O)Nc1c(N)nc(SCC(=O)NN)[nH]c1=O,CDK2 with cyclin A2,"enzyme activity, inhibitor",IC50,0.172 µM
CCOc1nc(-c2cccc(O)c2)cc(-c2cc3cc(OC)ccc3nc2N2CCOCC2)c1C#N,PIM1,"enzyme activity, inhibitor",IC50,0.11 µM
CC1OC(OC2C(OC3C(CO)OC(O)C(O)C3O)OC(CO)C(O)C2OC2OC(CO)C(O)C(O)C2O)C(O)C(O)C1O (stereo not drawn),LGALS4 C-terminal domain,"binding, NMR",Kd,170 µM
CCOC(=O)[C@H]1O[C@@H]1C(=O)N[C@@H](CC(C)C)C(=O)NCCC(C)C,CTSB,"enzyme activity, inhibitor",IC50,0.012 µM
CC(=O)Nc1c(N)nc(SCC(=O)N/N=C/c2ccc([N+](=O)[O-])cc2)[nH]c1=O,CDK2 with cyclin A2,"enzyme activity, inhibitor",IC50,0.189 µM
Nc1ccccc1NC(=O)c1ccc(CNc2ccc(NC3=C(Cl)C(=O)c4cccnc4C3=O)cc2)cc1,"M-phase inducer phosphatase 3 (Homo sapiens, UniProt P30307)","enzyme activity, inhibitor",IC50,0.23 µM
CC(=O)NC1C(OC2C(O)C(CO)OC(OC3C(CO)OC(O)C(O)C3O)C2OC2OC(C)C(O)C(O)C2O)OC(CO)C(O)C1O (stereo not drawn),LGALS4 C-terminal domain,"binding, NMR",Kd,63 µM
NCCCNc1ncnc2c1ncn2[C@@H]1O[C@H](CN(CC#Cc2cccc(C(N)=O)c2)CC[C@H](N)C(=O)O)[C@@H](O)[C@H]1O,"Nicotinamide N-methyltransferase (NNMT, Homo sapiens, UniProt P40261)","enzyme activity, inhibitor, fluorescence",IC50,0.15 µM
O=C(O)Cc1csc(NC(=O)c2cc3ccccc3[nH]2)n1,CDK2,"enzyme activity, inhibitor, ELISA",IC50,1.71 µM
CCOC(=O)/C=C/C(=O)[C@H](CC(C)C)NC(=O)[C@H](Cc1ccccc1)NC(=O)[C@H](Cc1ccccc1)N=[N+]=[N-] (mixture of isomers),CTSB,"enzyme activity, inhibitor",IC50,0.32 µM
CCCOc1nc(-c2cccc(O)c2)cc(-c2cc3cc(OC)ccc3nc2N2CCOCC2)c1C#N,PIM1,"enzyme activity, inhibitor",IC50,0.095 µM
CC(C)C[C@H](NC(=O)[C@H](Cc1ccccc1)NC(=O)OCc1ccccc1)C(=O)C=O,CTSB,"enzyme activity, inhibitor",IC50,4.36 µM
CC(C)Oc1ccc(S(=O)(=O)c2ccc(Oc3cc(OCC(N)=O)c(C(=O)C(Cl)Cl)cc3[N+](=O)[O-])cc2)cc1,"[Pyruvate dehydrogenase (acetyl-transferring)] kinase isozyme 4, mitochondrial (PDK4, Homo sapiens, UniProt Q16654)","enzyme activity, inhibitor, ATP luminescence",IC50,17.2 µM
Cc1ccc2oc(=O)cc(NCCO)c2c1,"Alpha-1A adrenergic receptor (Adra1a, Rattus norvegicus, UniProt P43140)","calcium signal, antagonist",IC50,1820 µM
C[C@H]1C[C@H]2[C@@H]3CCC4=CC(=O)C=C[C@]4(C)[C@@]3(Cl)[C@@H](O)C[C@]2(C)[C@@]1(O)C(=O)CO,"ADGRG3 (Homo sapiens, UniProt Q86Y34)","β-arrestin recruitment, agonist",EC50,3.49 µM
